Experimental data reported in ChEMBL document CHEMBL1145968, “3-(alphaR)-alpha-((2S,5R)-4-allyl-2,5-dimethyl-1-piperazinyl)-3-hydroxybenzyl)-N-alkyl-N-arylbenzamides: potent, non-peptidic agonists of both the micro and delta opioid receptors” (J Med Chem, 2003).

Assays:
[1] = organism: Cavia porcellus; experiment: Inhibition of the electrically induced muscle contractions was determined using the guinea pig ileum; format: functional
Procedure, shortened: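 Intact ileum segments (about 3 cm) suspended under 1 g tension in modified Krebs buffer containing 1.20 mM MgSO4. Field-stimulated with square-wave pulses at 0.1 Hz, 0.5 ms, supramaximal voltage. Cumulative concentrations were each given time for maximal response before the next.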

[2] = organism: Mus musculus; experiment: Inhibition of the electrically induced muscle contractions was determined using the mouse vas deferens; format: functional
Procedure, shortened: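 Vas deferens segments in Krebs buffer, placed between platinum electrodes with isometric force recording at 0.5 g resting tension. Stimulated with 400 ms trains (1 ms pulses, 10 Hz, supramaximal voltage). Cumulative concentrations were each allowed maximal effect before the next.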

[3] = biological target: Delta-type opioid receptor (Rattus norvegicus, UniProt P33533); experiment: Binding affinity of compound evaluated for Opioid receptor delta 1 isolated from rat brain
Sequence of Delta-type opioid receptor (P33533 whole entry): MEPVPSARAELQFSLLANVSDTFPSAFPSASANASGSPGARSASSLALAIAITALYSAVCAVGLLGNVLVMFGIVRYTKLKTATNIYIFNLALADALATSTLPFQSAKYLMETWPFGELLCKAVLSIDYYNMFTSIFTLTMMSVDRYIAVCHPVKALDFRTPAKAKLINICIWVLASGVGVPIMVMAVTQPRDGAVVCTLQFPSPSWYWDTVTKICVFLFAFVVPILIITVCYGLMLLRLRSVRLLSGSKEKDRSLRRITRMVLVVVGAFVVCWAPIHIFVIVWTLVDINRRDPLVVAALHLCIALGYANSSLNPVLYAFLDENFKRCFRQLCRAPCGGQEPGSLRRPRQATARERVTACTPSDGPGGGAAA

Row | SMILES | EC50 ([1]; Cavia porcellus, Ileum) [nM] | EC50 ([2]; Mus musculus) [nM] | Ki [3] [nM] | EC50 [1] [nM] | EC50 [2] [nM]
1 | C=CCN1C[C@H](C)N([C@@H](c2cccc(O)c2)c2cccc(C(=O)N(CCC)c3ccc(F)cc3)c2)C[C@H]1C | 1050 | 0.68 | 2.75 | – | –
2 | C=CCN1C[C@H](C)N([C@@H](c2cccc(O)c2)c2cccc(C(=O)N(C)c3ccc(F)cc3)c2)C[C@H]1C | 0.67 | 1.1 | 1.4 | – | –
3 | C=CCN1C[C@H](C)N([C@@H](c2cccc(O)c2)c2cccc(C(=O)N(C)c3ccc(OC)cc3)c2)C[C@H]1C | 1.1 | 0.36 | 2.01 | – | –
4 | C=CCN1C[C@H](C)N([C@@H](c2cccc(O)c2)c2cccc(C(=O)N(CCCC)c3ccccc3)c2)C[C@H]1C | 41 | 1.7 | – | – | –
5 | C=CCN1C[C@H](C)N([C@@H](c2cccc(O)c2)c2cccc(C(=O)N(C)c3ccc([N+](=O)[O-])cc3)c2)C[C@H]1C | 4.1 | 2.3 | – | – | –
6 | C=CCN1C[C@H](C)N([C@@H](c2cccc(O)c2)c2cccc(C(=O)N(c3ccccc3)C3CC3)c2)C[C@H]1C | 1.23 | 1.42 | 1.92 | – | –
7 | C=CCN1C[C@H](C)N([C@@H](c2cccc(O)c2)c2cccc(C(=O)N(CCC)c3ccccc3)c2)C[C@H]1C | 18 | 2.4 | 1.26 | – | –
8 | C=CCN1C[C@H](C)N([C@@H](c2cccc(O)c2)c2cccc(C(=O)N(CC)c3ccc(F)cc3)c2)C[C@H]1C | 4 | 1.4 | – | – | –
9 | C=CCN1C[C@H](C)N([C@@H](c2cccc(O)c2)c2cccc(C(=O)N(C)c3ccc(Cl)cc3)c2)C[C@H]1C | 4.9 | 2.6 | 2.73 | – | –
10 | C=CCN1C[C@H](C)N([C@@H](c2cccc(O)c2)c2cccc(C(=O)N(C)c3ccccc3)c2)C[C@H]1C | 59.5 | 1.7 | 1.37 | – | –
11 | C=CCN1C[C@H](C)N([C@H](c2cccc(O)c2)c2cccc(C(=O)N(CC)CC)c2)C[C@H]1C | 4.35 | 5.85 | 2.1 | – | –
12 | C=CCN1C[C@H](C)N([C@@H](c2cccc(O)c2)c2cccc(C(=O)N(C)c3cccc(F)c3)c2)C[C@H]1C (stereo in doubt; 32) | – | – | 11.4 | 1800 | 25.3
13 | C=CCN1C[C@H](C)N([C@@H](c2cccc(O)c2)c2cccc(C(=O)N(CC)c3ccccc3)c2)C[C@H]1C | 0.94 | 0.96 | 2.17 | – | –
14 | C=CCN1C[C@H](C)N([C@H](c2cccc(O)c2)c2cccc(C(=O)N(C)c3ccccc3)c2)C[C@H]1C | 1.22 | 0.47 | – | – | –
15 | C=CCN1C[C@H](C)N([C@@H](c2cccc(O)c2)c2cccc(C(=O)N(C)CCc3ccccc3)c2)C[C@H]1C | 6.6 | 0.34 | – | – | –
16 | C=CCN1C[C@H](C)N([C@@H](c2cccc(O)c2)c2cccc(C(=O)N(C)c3ccccc3F)c2)C[C@H]1C | 4.1 | 0.69 | – | – | –
17 | C=CCN1C[C@H](C)N(C(c2ccc(C(=O)N(CC)CC)cc2)c2cccc(O)c2)C[C@H]1C (single isomer, unassigned) | 150 | 0.2 | 1.8 | – | –
18 | C=CCN1C[C@H](C)N([C@@H](c2cccc(O)c2)c2cccc(C(=O)N(C)c3ccccc3C(F)(F)F)c2)C[C@H]1C | 5.6 | 0.95 | – | – | –
19 | C=CCN1C[C@H](C)N([C@@H](c2cccc(O)c2)c2cccc(C(=O)N(C)Cc3ccccc3)c2)C[C@H]1C | 6.07 | 5.6 | – | – | –
20 | C=CCN1C[C@H](C)N([C@@H](c2cccc(O)c2)c2cccc(C(=O)N3CCCc4ccccc43)c2)C[C@H]1C | 11.5 | 1.05 | 1.18 | – | –
21 | C=CCN1C[C@H](C)N([C@@H](c2cccc(O)c2)c2cccc(C(=O)N(C)c3cccc(F)c3)c2)C[C@H]1C (stereo in doubt; 24) | – | – | 0.18 | 3.4 | 0.79
